# Active and inactive are the calls of the source. The rule behind the calls is not given here.
# Columns and labels:
# [1] = Protein binding in rat plasma; format: ADME, cell-free; conditions: read-out: PPB (converted)
# [2] = test system: Pulmonary Artery Smooth Muscle Cells; experiment: Stimulation of sGC in HPASMC assessed as increase in intracellular cGMP level at 100 uM measured after 1 hr in presence of PDE5 inhibitor IBMX and sGC inhibitor ODQ by cGMP-d2/europium cryptate reagent based HTRF assay; format: tissue-based; conditions: Homo sapiens
# How it was run: (§1)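 HPASMCs were suspended at 100,000 cells/mL in PBS with 0.2% BSA, with or without 10 µM ODQ. Compounds were added as a 6-point, 10-fold dilution series; the top 2× stock was 200 µM. Incubation was 1 h at room temperature, in triplicate. cGMP-d2 in lysis buffer and europium cryptate were then added for 1 h before HTRF reading. Three independent experiments.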
# Rattus norvegicus [3] = experiment: In vivo inhibition of AMPK in Sprague-Dawley rat model of hypoxia-induced pulmonary artery hypertension assessed as reduction in ACC phosphorylation in lungs at 10 mg/kg, po administered daily for 2 weeks by Western blot analysis; format: functional, organism-based
# How it was run: (§2)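 Hypoxic PAH model in male SD rats (160-200 g) kept at 10% O2 for 4 weeks. Oral dosing at 10 mg/kg daily for 14 days, suspended in 0.5% CMC-Na; control and hypoxia groups received vehicle only. Lungs homogenized in RIPA with protease and phosphatase inhibitors. 30 µg protein run on 10% SDS-PAGE, then PVDF blotting, with β-actin as loading reference. Three independent runs.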
# Rattus norvegicus [4] = experiment: Inhibition of vascular remodeling activity in Sprague-Dawley rat model of hypoxia-induced pulmonary artery hypertension assessed as reduction in pulmonary artery medial thickness at 10 mg/kg, po administered daily for 2 weeks by H and E staining based digital microscopic analysis; format: functional, organism-based
# How it was run: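 Hypoxia model in male SD rats (10% O2, 4 weeks) with oral dosing at 10 mg/kg daily for 14 days in 0.5% CMC-Na. Paraffin-embedded lung tissue was cut into 5 µm sections and stained with H&E. Pulmonary artery medial thickness was quantified, n = 5/group.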
# [5] = target: T1, AMP-activated protein kinase, AMPK (Homo sapiens) (UniProt P54646+O43741+P54619+Q9UGJ0+Q9Y478+Q13131+Q9UGI9); experiment: Inhibition of AMPK in hypoxia-induced HPASMC assessed as reduction in cell migration measured after 24 hrs by wound healing assay; format: tissue-based; conditions: Pulmonary Artery Smooth Muscle Cells, dose microM 5-10, time 24.0 hrs
# How it was run: (§3)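 Wound-healing assay. 5 × 10^4 cells were seeded per well and grown 24 h to near confluence. The monolayer was scratched with a pipette tip and washed with PBS. Cells were then kept in 1% FBS medium with TGF-β (10 ng/mL) or under hypoxia (1% O2, 5% CO2, 94% N2), alone or with compound. Migration ran 24 h at 37 °C, imaged at 0 and 24 h. Mean ± SD from three independent experiments.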
# Aorta = experiment: Vasodilating activity in Sprague-Dawley rat aortic rings assessed as reduction in phenylephrine-induced contractions; format: functional, tissue-based
# How it was run: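 Thoracic aorta from male SD rats (250-280 g) anesthetized with chloral hydrate, cut into 4 mm rings. Rings held in Krebs-Henseleit at 37 °C gassed with 95% O2/5% CO2, under 2 g resting tension, equilibrated 60 min, and precontracted with 10^-7 M phenylephrine. Cumulative concentrations of 3×10^-9 to 10^-6 M (final) applied. Percent relaxation of the initial contraction taken at 1 µM, and EC50 derived.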
# [6] = test system: Pulmonary Artery Smooth Muscle Cells; experiment: Stimulation of sGC in HPASMC assessed as increase in intracellular cGMP level measured after 1 hr in absence of PDE5 inhibitor IBMX and sGC inhibitor ODQ by cGMP-d2/europium cryptate reagent based HTRF assay; format: tissue-based; conditions: Homo sapiens, filed as activator; how it was run: as §1
# [7] = Solubility of compound in water at pH 3.5; format: physicochemical; conditions: buffer
# [8] = target: T1, AMP-activated protein kinase, AMPK (Homo sapiens); experiment: Inhibition of AMPK in TGFbeta-induced HPASMC assessed as reduction in cell migration measured after 24 hrs by wound healing assay; format: tissue-based; conditions: Pulmonary Artery Smooth Muscle Cells, dose microM 5-10, time 24.0 hrs; how it was run: as §3
# [9] = Half life in human liver microsomes at 1.5 uM preincubated for 5 mins followed by NADPH addition and measured up to 45 mins by LC-MS/MS analysis; format: ADME, Microsome; conditions: time <=50 min
# How it was run: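 Liver microsomes (0.75 mg/mL), human or SD rat, in 0.1 M potassium phosphate pH 7.4 with 3.0 mM MgCl2 and 1.5 µM compound, run in duplicate. After 5 min preincubation at 37 °C, reaction started with 3 mM NADPH. Quenched at 0, 5, 15, 30 and 45 min with ice-cold acetonitrile containing internal standard. Ketanserin served as positive control and a no-NADPH buffer incubation as negative control. LC-MS/MS read-out.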
# Rattus norvegicus [10] = experiment: Inhibition of vascular remodeling activity in Sprague-Dawley rat model of hypoxia-induced pulmonary artery hypertension assessed as reduction in Smad2 phosphorylation in lungs at 10 mg/kg, po administered daily for 2 weeks by Western blot analysis; format: functional, organism-based; how it was run: as §2
# [11] = Antiproliferative activity against HPASMC measured after 48 hrs under hypoxic condition by CCK8 assay; format: functional, tissue-based; conditions: Homo sapiens, Pulmonary Artery Smooth Muscle Cells
# How it was run: (§4)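 HPASMCs were grown in high-glucose D-MEM with 20% FBS, and HLF1 in D-MEM/F-12 (1:1) with 10% FBS. Cells were seeded for exponential growth, then exposed to a range of compound concentrations for 48 h at 37 °C under hypoxia (1% O2, 5% CO2, 94% N2). CCK-8 was added for 4 h and absorbance read at 490 nm. IC50 came from dose-response curves averaged over three independent experiments.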
# Rattus norvegicus [12] = experiment: Inhibition of vascular remodeling activity in Sprague-Dawley rat model of hypoxia-induced pulmonary artery hypertension assessed as weight ratio of right ventricle/left ventricle plus septum at 10 mg/kg, po administered daily for 2 weeks (reference value: 0.63); format: functional
# Homo sapiens = organism: Homo sapiens; experiment: Inhibition of CaMKKbeta phosphorylated recombinant human AMPK alpha1/beta1/gamma1 using 1-biotin as substrate incubated for 60 mins by HTRF assay; conditions: time 1.0 hrs
# How it was run: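 Kinase reaction with 0.16 µM STK substrate 1-biotin, 0.8 mmol DTT, 4 mmol MgCl2, 4 µM ATP and compound, started by adding 1 ng/µl CaMKKβ-prephosphorylated AMPK (α1β1γ1). Ran 1 h at 37 °C, then Eu3+-cryptate STK antibody plus 57.5 nmol/L XL-665 for 1 h at room temperature. Activity read as the 665/620 ratio ×10000. Curves averaged from three independent experiments.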
# Rattus norvegicus [13] = experiment: In vivo stimulation of sGC in Sprague-Dawley rat model of hypoxia-induced pulmonary artery hypertension assessed as […] in PKG1 expression in lungs at 10 mg/kg, po administered daily for 2 weeks by Western blot analysis; format: functional, organism-based; how it was run: as §2
# [14] = Antiproliferative activity against HLF1 cells measured after 48 hrs under hypoxic condition by CCK8 assay; format: functional, cell-based; conditions: Homo sapiens, HLF1, 48 h; how it was run: as §4
# [15] = Antiproliferative activity against HLF1 cells assessed as reduction in TGFbeta-induced cell proliferation measured after 48 hrs by CCK8 assay; format: functional, cell-based; conditions: Homo sapiens, HLF1, 48 h
# How it was run: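 HPASMCs grown in high-glucose D-MEM with 20% FBS and HLF1 in D-MEM/F-12 (1:1) with 10% FBS. Cells stimulated with TGF-β (10 ng/mL) at 37 °C, 5% CO2, then exposed to a concentration range for 48 h. CCK-8 added for 4 h and absorbance read at 490 nm. IC50 derived from the curves.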
# [16] = target: T1, AMP-activated protein kinase, AMPK (Homo sapiens); experiment: Inhibition of AMPK in hypoxia-induced HLF1 cells assessed as reduction in cell migration measured after 24 hrs by wound healing assay; format: cell-based; conditions: dose microM 5-10, time 24.0 hrs; how it was run: as §3
structure (smiles),measurement,setting,value
Cc1ccccc1COc1nc2c(cc1-c1nc(N)cc(N)n1)c(C)nn2-c1ccccc1,fraction unbound,[1],0.007
same,Activity,[2],inactive
same,inhibition,Rattus norvegicus [3],Active
same,inhibition,Rattus norvegicus [4],Active
same,inhibition,[5],Dose-dependent effect
same,EC50,Aorta,0.29 µM
same,Activity,[6],Active
same,solubility,[7],0.028 µg/mL
same,inhibition,[8],Dose-dependent effect
same,half-life at 1.5 µM,[9],2.08 h
same,inhibition,Rattus norvegicus [10],Active
same,IC50,[11],20.8 µM
same,Ratio,Rattus norvegicus [12],0.38
same,inhibition,Homo sapiens,Dose-dependent effect
same,Activity,Rattus norvegicus [13],Active
same,IC50,[14],34.9 µM
same,IC50,[15],38.5 µM
same,inhibition,[16],Dose-dependent effect

# Reference: ChEMBL document CHEMBL4699492, “Discovery of Novel Pyrazolo[3,4-b] Pyridine Derivatives with Dual Activities of Vascular Remodeling Inhibition and Vasodilation for the Treatment of Pulmonary Arterial Hypertension” (J Med Chem, 2020)
